Measurements from PMC4627693 (Chemistry & biology, 2014).
Where a SMILES comes first, the peptide text is derived from it. The star is where a group is joined. Biotin = O=C1N[C@H]2[C@H](CS[C@H]2CCCCC(=O)*)N1; AEEA = NCCOCCOCC(=O)O

Tests used:
Assay type in all cases: binding
[1] = system: c-Src-imine (c-Src-1 complex); test: Thiol reaction with Src-imine
Procedure, shortened: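 c-Src (4 μM) pre-labelled 15 min with dialdehyde crosslinker (20 μM) in 25 mM HEPES pH 6.5, not quenched. Imine adduct then treated with 2-methylbenzylmercaptan (50 μM–1 mM) or Cys peptide (25–400 μM). Products analysed by ESI LC-MS with deconvolution. Duplicate points, representative of three experiments, error shown as SEM.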

c-Src-acrylamide = c-Src-acrylamide (Gallus gallus, UniProt P00523); test: Thiol reaction with Src-acrylamide, LC-MS; details: 4 μM c-Src-acrylamide (crosslinker 2), 25 minutes, room temperature
Procedure, shortened: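 Recombinant c-Src (4 μM final) was pre-labelled with 20 μM crosslinker in PBS pH 8 (0.025% DMSO final) for 15 min without quench. It was then reacted with 2-methylbenzylmercaptan (50 μM-1 mM) or Cys-containing peptide (25-400 μM) to give a dose-response. Products were read by LC-ESI-MS (C4 column, deconvoluted spectra). Data are duplicate points (SEM), from three separate experiments.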

c-Src [2] = details: peptide 74 μM, 4 μM c-Src, 20 μM crosslinker 2; three hour time course; LC-MS
Procedure, shortened: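 c-Src (4 μM) in PBS pH 8 incubated with acrylate crosslinker (20 μM; DMSO 0.025% final) and biotinylated cysteine-containing quasi-substrate peptide (74 μM) over 3 h. Samples quenched with NaBH4 in cold MeOH and analysed by ESI LC-MS on a C4 column with deconvolution. Crosslinked product expressed as % of total c-Src.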

recombinant c-Src = details: crosslinker 2 (20 μM), HCT-15 lysate
Procedure, shortened: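 HCT-15 lysate diluted in reaction buffer to 2 mg/mL (500 μL), with MgCl2 and 4 pmol recombinant c-Src added. Crosslinker (20 μM) added for 10 min at room temperature, then biotinylated Cys peptide (5–40 μM final) for 25 min. Urea lysis buffer added, then streptavidin-agarose capture for 1 h at room temperature with shaking. Beads washed in 4M urea and boiled in reducing Laemmli buffer. Anti-Src western blot read by infrared imaging, giving % of a total-c-Src standard. Duplicates; two experiments.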

c-Src [3] = details: no adenine mimetic; 20 μM crosslinker, 4 μM c-Src, 25 mM HEPES pH 6.5; NaBH4 quench; LC-MS

Cc1ccccc1CS [2-methylbenzylmercaptan, reference compound]
product formation with c-Src-1 complex (Src-imine) ([1]; at high concentrations (50 μM-1 mM range), 4 μM c-Src-imine, 25 minutes, room temperature, LC-MS): significant product formation
crosslinked product formation with Src-acrylamide adduct (c-Src-acrylamide): much less efficient

CC[C@H](C)[C@H](NC(=O)COCCOCCNC(=O)COCCOCCNC(=O)CCCC[C@@H]1SC[C@@H]2NC(=O)N[C@@H]21)C(=O)N[C@@H](CS)C(=O)NCC(=O)N[C@@H](CCC(=O)O)C(=O)N[C@@H](Cc1ccccc1)C(=O)N[C@@H](CCCNC(=N)N)C(=O)N[C@@H](CCCNC(=N)N)C(=O)N[C@@H](CCCNC(=N)N)C(N)=O [Cys-Srctide] ({Biotin-AEEA-AEEA}-ICGEFRRR-NH2; C-terminus assumed)
crosslinked product formation over time course (in words) (c-Src [2]): proceed to completion
overall yield of the reaction with dialdehyde crosslinker 1 ([1]; dialdehyde-based crosslinker (earlier strategy), LC/MS): below the limit of detection
crosslinked product formation with c-Src-1 complex ([1]; peptide concentrations exceeding 200 μM, 4 μM c-Src-imine, room temperature, LC-MS): no product formation was detected
c-Src captured at lowest peptide concentration (recombinant c-Src; 5 μM peptide, 25 minutes): roughly 1%
crosslinked product formation with Src-acrylamide adduct (c-Src-acrylamide): significant crosslinked product

O=Cc1ccsc1C=O [thiophene dialdehyde]
product (adduct) formed with c-Src (c-Src [3]): almost undetectable

Biotin-ZZRPRTSCF [Cys-Aktide]
crosslinked product formation over time course (in words) (c-Src [2]): reacted more slowly than Cys-Srctide, and did not reach completion
c-Src captured at lowest peptide concentration (in words) (recombinant c-Src; 5 μM peptide, 25 minutes): not captured at a detectable level
percentage of c-Src recovered vs negative control (recombinant c-Src; 40 μM peptide): significantly above the negative control
yield of c-Src compared with Cys-Srctide (recombinant c-Src; 25 minutes): less than that of Cys-Srctide

Biotin-ZZRRADDCDDDD [Cys-CK2tide]
crosslinked product (percentage of total c-Src) (c-Src [2]): less than 10%
